Data set [1] deals with A549. Nature of the data set: Cytotoxicity against human A549 cells assessed as reduction in cell viability at 20 uM after 24 hrs by MTT assay. To be noted: a549, 24 h. The class given is cell-based. The procedure, abridged:
(§1)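 A549 cells were exposed to compound in serum-free medium for 24 h, and viability was read by MTT assay. Mean ± SD of three independent experiments; Student's t test versus untreated control.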

Data set [2] concerns A549. Description: Cytotoxicity against human A549 cells assessed as reduction in cell viability at 10 uM after 24 hrs by MTT assay. The format is cell-based. The conditions noted are these: a549, 24 h. The procedure, abridged:
as §1

The nature of data set [3]: Inhibition of FAK/AKT/ROCK signaling pathway in human A549 cells assessed as decrease in OPN-induced lamellipodia formation at 10 uM after 24 hrs by rhodamine phalloidin/DAPI staining based immunofluorescence assay. The format is cell-based. The procedure, abridged:
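5 × 10^4 cells/well were seeded on chamber slides and treated with 1 nM OPN for 24 h with or without 10 μM compound. Cells were fixed in 4% formaldehyde/PBS pH 7.4 for 10 min and permeabilized in 0.5% Triton X-100 for 5 min. They were stained with 100 nM rhodamine phalloidin for 30 min at room temperature in the dark, counterstained with DAPI, and imaged by confocal microscopy at 600×.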

Data set [4] deals with A549. Nature of the data set: Anti-invasive activity in human A549 cells assessed as inhibition of OPN-induced cell invasion to matrigel coated invasion chamber at 5 uM preincubated for 30 mins followed by OPN stimulation measured after 24 hrs by boyden chamber assay. The class given is functional. Put shortly: (§2)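 Boyden chamber with a Matrigel-coated filter. Cells were pretreated with compound for 30 min and loaded into the upper wells, with 1 nM OPN in the lower wells. After 24 h at 37 °C, cells were stained, random fields were photographed at 200×, and cells on the lower surface were counted. Mean ± SD of two independent experiments; Student's t test.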

Data set [5] concerns A549. Description: Anti-invasive activity in human A549 cells assessed as inhibition of OPN-induced cell invasion to matrigel coated invasion chamber at 10 uM preincubated for 30 mins followed by OPN stimulation measured after 24 hrs by boyden chamber assay. The format is functional. The procedure, abridged:
as §2

The nature of data set [6]: Inhibition of FAK/AKT/ROCK signaling pathway in human A549 cells assessed as decrease in OPN-induced phosphorylation of cofilin at 5 to 10 uM after 24 hrs by Western blot analysis. The format is cell-based. Put shortly: (§3)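 A549 cells were given 1 nM OPN for 24 h with or without compound. 25–30 μg total protein per lane was probed with primary antibodies overnight at 4 °C, then secondary antibodies for 2 h at room temperature. Detection was by enhanced chemiluminescence, with densitometric band quantification. Mean ± SD of two independent experiments; Student's t test.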

Data set [7] can be described thus: Inhibition of FAK/AKT/ROCK signaling pathway in human A549 cells assessed as decrease in OPN-induced ROCK1 expression at 5 to 10 uM after 24 hrs by Western blot analysis. The format is cell-based. The procedure, abridged:
as §3
On the technique in general: Immunoblotting shows a protein as a band on a membrane.

Data set [8] is described as follows: Inhibition of FAK/AKT/ROCK signaling pathway in human A549 cells assessed as decrease in OPN-induced phosphorylation of LIMK1/2 at 5 to 10 uM after 24 hrs by Western blot analysis. The format is cell-based. Put shortly: as §3
The test system of data set [9] is A549. Description: Effect on total ROCK1 protein level in OPN-stimulated human A549 cells at 5 to 10 uM after 24 hrs by Western blot analysis. The class given is ADME, cell-based. To be noted: a549, 24 h. Put shortly: as §3
Data set [10] has as its system A549. Description: Effect on total LIMK1/2 protein level in OPN-stimulated human A549 cells at 5 to 10 uM after 24 hrs by Western blot analysis. The format is ADME, cell-based. To be noted: a549, 24 h. Put shortly:
as §3

Data set [11] concerns A549. Description: Effect on total cofilin protein level in OPN-stimulated human A549 cells at 5 to 10 uM after 24 hrs by Western blot analysis. The conditions noted are these: a549, 24 h. The class given is ADME, cell-based. Put shortly:
as §3

Data set [12] concerns the target Focal adhesion kinase 1 (Homo sapiens) (UniProt Q05397). Nature of the data set: Inhibition of FAK signaling pathway in human A549 cells assessed as decrease in OPN-induced FAK phosphorylation at 5 to 10 uM after 15 mins by Western blot analysis. The class given is cell-based.
Data set [13] in a line: Inhibition of FAK/AKT/ROCK signaling pathway in human A549 cells assessed as decrease in OPN-induced AKT phosphorylation at 5 to 10 uM after 15 mins by Western blot analysis. The format is cell-based.
Data set [14] relates to A549. Nature of the data set: Effect on total FAK protein level in OPN-stimulated human A549 cells at 5 to 10 uM after 24 hrs by Western blot analysis. The class given is ADME, cell-based. The conditions noted are these: a549, 24 h. The procedure, abridged: as §3
The subject of data set [15] is A549. Description: Effect on total AKT protein level in OPN-stimulated human A549 cells at 5 to 10 uM after 24 hrs by Western blot analysis. The class given is ADME, cell-based. The conditions noted are these: a549, 24 h. Put shortly: as §3

Our source for the Activity and inhibition values is ChEMBL document CHEMBL3785032, “Zerumbone Suppresses Osteopontin-Induced Cell Invasion Through Inhibiting the FAK/AKT/ROCK Pathway in Human Non-Small Cell Lung Cancer A549 Cells” (J Nat Prod, 2016).

SMILES strings stand for the structures. The source made the active and inactive calls. No cut-off for these calls is given here.

Focal adhesion kinase 1 (Homo sapiens), sequence (Q05397 2-1052 limits assumed): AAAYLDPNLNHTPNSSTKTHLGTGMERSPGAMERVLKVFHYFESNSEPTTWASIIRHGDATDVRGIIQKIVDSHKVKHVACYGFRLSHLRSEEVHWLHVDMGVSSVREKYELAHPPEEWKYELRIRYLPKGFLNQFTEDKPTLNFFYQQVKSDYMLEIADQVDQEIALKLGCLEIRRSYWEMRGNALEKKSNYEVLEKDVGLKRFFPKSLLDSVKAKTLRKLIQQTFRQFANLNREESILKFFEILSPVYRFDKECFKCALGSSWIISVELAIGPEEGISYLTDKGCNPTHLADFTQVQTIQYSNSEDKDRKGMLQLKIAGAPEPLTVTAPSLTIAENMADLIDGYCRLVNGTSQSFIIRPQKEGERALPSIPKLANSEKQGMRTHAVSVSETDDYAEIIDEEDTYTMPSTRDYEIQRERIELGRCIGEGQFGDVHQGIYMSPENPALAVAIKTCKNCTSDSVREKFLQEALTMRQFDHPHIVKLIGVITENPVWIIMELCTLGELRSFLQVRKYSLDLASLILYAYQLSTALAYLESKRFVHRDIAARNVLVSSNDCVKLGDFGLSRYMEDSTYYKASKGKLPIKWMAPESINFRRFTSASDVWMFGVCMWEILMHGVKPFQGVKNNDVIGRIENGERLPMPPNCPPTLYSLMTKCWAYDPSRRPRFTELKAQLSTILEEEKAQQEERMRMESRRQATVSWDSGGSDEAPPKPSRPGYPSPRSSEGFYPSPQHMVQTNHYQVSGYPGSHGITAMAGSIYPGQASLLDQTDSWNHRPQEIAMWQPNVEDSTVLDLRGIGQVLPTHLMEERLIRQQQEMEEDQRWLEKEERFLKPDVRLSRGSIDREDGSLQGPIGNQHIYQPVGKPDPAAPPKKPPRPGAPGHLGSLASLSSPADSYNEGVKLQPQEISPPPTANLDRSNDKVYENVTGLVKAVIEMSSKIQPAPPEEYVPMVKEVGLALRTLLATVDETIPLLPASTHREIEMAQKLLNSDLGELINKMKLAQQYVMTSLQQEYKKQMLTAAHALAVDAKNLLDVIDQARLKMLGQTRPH

Turning to `C/C1=C\CC(C)(C)/C=C/C(=O)/C(C)=C/CC1` [ZERUMBONE], the Activity result was “Toxic” with A549 [1]; “Non-toxic” in the data set with A549 [2]; “Non-toxic” in the data set with A549 [9]; “Non-toxic” in the data set on A549 [10]; “Non-toxic” in the data set on A549 [11]; “Non-toxic” with A549 [14]. For the same compound, in the data set on A549 [15], the Activity entry is listed as “Non-toxic”. The inhibition entry in data set [3], in [12] and in data set [13] was “Active” throughout. Further, the inhibition (as a rule, the percentage by which the read-out fell short of the control) at 5 µM with A549 [4] was 48%. In the data set with A549 [5], the inhibition at 10 µM was 69%. In addition, the inhibition result in data set [6], in [7] and in data set [8] was “Dose-dependent effect” in each case.
